CFU/ml data for one substance are collected here from ChEMBL document CHEMBL1143826, “Treatment of Staphylococcus aureus biofilm infection by the quorum-sensing inhibitor RIP” (2007).

What all share (assay type): functional
Settings in all cases: route intraperitoneal

The subject of experiment [1] is Staphylococcus aureus. Nature of the experiment: Antibacterial activity against methicillin-resistant Staphylococcus aureus ATCC 43300 in rat graft model assessed as biofilm reduction at 10 mg/kg, ip administered as seven dose, 3 days after graft implantation. An outline of the steps: (§1)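 Wistar rats (n = 15) with subcutaneous 1-cm2 collagen-sealed Dacron grafts challenged with MRSA. Treatment began 3 days after implantation, once the biofilm was established. RIP 10 mg/kg and/or teicoplanin 3 mg/kg given ip daily for 7 days. Grafts explanted on day 10 and counted as CFU/ml. Untreated controls explanted on days 3 and 10.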

The test system of experiment [2] is Staphylococcus aureus. As to the kind of experiment: Antibacterial activity against methicillin-resistant Staphylococcus aureus ATCC 43300 in rat graft model assessed as biofilm reduction at 3 mg/kg, ip administered as seven dose, 3 days after graft implantation. An outline of the steps:
as §1

Experiment [3] deals with Staphylococcus aureus. As to the kind of experiment: Antibacterial activity against Staphylococcus aureus SD in rat graft model assessed as biofilm reduction at 30 mg/kg, ip administered as seven doses, 2 days after graft implantation. Summed up: (§2)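 Wistar rats (n = 5) with 1-cm2 collagen-sealed Dacron grafts implanted subcutaneously. 2 × 10^7 exponentially growing bacteria inoculated onto the graft. RIP given intraperitoneally daily for 1, 4 or 7 days, starting immediately after implantation or 2 days later. Grafts explanted on day 10. Bacterial load expressed as CFU/ml; detection limit 10 CFU/ml. Untreated challenged controls.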

For experiment [4], the system named is Staphylococcus aureus. Nature of the experiment: Antibacterial activity against Staphylococcus aureus SD in rat graft model assessed as biofilm reduction at 30 mg/kg, ip administered as single dose, 2 days after graft implantation. An outline of the steps: as §2
The subject of experiment [5] is Staphylococcus aureus. Nature of the experiment: Antibacterial activity against Staphylococcus aureus SD in rat graft model assessed as biofilm reduction at 10 mg/kg, ip administered as single dose, 2 days after graft implantation. Summed up: as §2
Experiment [6] deals with Staphylococcus aureus. As to the kind of experiment: Antibacterial activity against Staphylococcus aureus SD in rat graft model assessed as biofilm reduction at 20 mg/kg, ip administered as seven doses, 2 days after graft implantation. Summed up:
as §2

The subject of experiment [7] is Staphylococcus aureus. Nature of the experiment: Antibacterial activity against Staphylococcus aureus SD in rat graft model assessed as biofilm reduction at 20 mg/kg, ip administered as single dose immediately after graft implantation. An outline of the steps: as §2
The subject of experiment [8] is Staphylococcus aureus. As to the kind of experiment: Antibacterial activity against Staphylococcus aureus SD in rat graft model assessed as biofilm reduction at 10 mg/kg, ip administered as single dose immediately after graft implantation. An outline of the steps:
as §2

In experiment [9] the test system is Staphylococcus aureus. Nature of the experiment: Antibacterial activity against Staphylococcus aureus SD in rat graft model assessed as biofilm reduction at 30 mg/kg, ip administered as single dose immediately after graft implantation. Summed up: as §2
Experiment [10] relates to Staphylococcus aureus. As to the kind of experiment: Antibacterial activity against Staphylococcus aureus SD in rat graft model assessed as biofilm reduction at 30 mg/kg, ip administered as four doses, 2 days after graft implantation. Summed up:
as §2

Experiment [11] has as its system Staphylococcus aureus. As to the kind of experiment: Antibacterial activity against Staphylococcus aureus SD in rat graft model assessed as biofilm reduction at 20 mg/kg, ip administered as single dose, 2 days after graft implantation. An outline of the steps:
as §2

Experiment [12] deals with Staphylococcus aureus. As to the kind of experiment: Antibacterial activity against Staphylococcus aureus SD in rat graft model assessed as biofilm reduction at 10 mg/kg, ip administered as four doses, 2 days after graft implantation. An outline of the steps: as §2
Experiment [13] has as its system Staphylococcus aureus. Nature of the experiment: Antibacterial activity against Staphylococcus aureus SD in rat graft model assessed as biofilm reduction at 20 mg/kg, ip administered as four doses, 2 days after graft implantation. An outline of the steps:
as §2

The test system of experiment [14] is Staphylococcus aureus. As to the kind of experiment: Antibacterial activity against Staphylococcus aureus SD in rat graft model assessed as biofilm reduction at 10 mg/kg, ip administered as seven doses, 2 days after graft implantation. Summed up:
as §2

On to H-YSPWTNF-NH2, for which the CFU/ml amounted to 78000 in the experiment with Staphylococcus aureus [1]; 36000 in the experiment with Staphylococcus aureus [2]; 290 in the experiment on Staphylococcus aureus [3]; 760000 in the experiment with Staphylococcus aureus [4]; 8400000 in the experiment on Staphylococcus aureus [5]; 410 in the experiment with Staphylococcus aureus [6]. Moreover, the CFU/ml in the experiment on Staphylococcus aureus [7] worked out at 9400; with Staphylococcus aureus [8], 50000; in the experiment with Staphylococcus aureus [9] it was 2300; in the experiment with Staphylococcus aureus [10] it was 850; in the experiment on Staphylococcus aureus [11], 3000000; in the experiment on Staphylococcus aureus [12] it was 53000. Further, the CFU/ml in the experiment with Staphylococcus aureus [13] is listed as 6300; with Staphylococcus aureus [14], 6700.
